≈ marks a conversion by molar mass, not a printed value.
Columns and labels:
Format in all cases: functional
[1] = system: Aspergillus fumigatus; experiment: Antimicrobial activity against Aspergillus fumigatus isolate 42 by CLSI M38-A2 broth microdilution method
In short: (§1)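 CLSI M38-A2 broth microdilution with posaconazole. MIC taken as the lowest concentration with no visible growth at 48 h. C. parapsilosis ATCC 22019 and C. krusei ATCC 6258 were included as QC strains in every run.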

[2] = system: Aspergillus fumigatus; experiment: Antimicrobial activity against Aspergillus fumigatus isolate 44 by oxygen consumption method
[3] = system: Aspergillus fumigatus; experiment: Antimicrobial activity against Aspergillus fumigatus isolate 46 by oxygen consumption method
[4] = system: Aspergillus fumigatus; experiment: Antimicrobial activity against Aspergillus fumigatus isolate 1 after 24 hrs by Etest; conditions: isolate 1, 24 h
In short: (§2)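 Posaconazole Etest strips placed on RPMI 1640 agar with 2% glucose, pH 7.0, and run per the strip maker's instructions. Incubation at 35°C, with the MIC read at 24 h and at 48 h.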

[5] = system: Aspergillus fumigatus; experiment: Antimicrobial activity against Aspergillus fumigatus isolate 6 after 24 hrs by Etest; conditions: isolate 6, 24 h
[6] = system: Aspergillus fumigatus; experiment: Antimicrobial activity against Aspergillus fumigatus isolate 8 after 24 hrs by Etest; conditions: isolate 8, 24 h
[7] = system: Aspergillus fumigatus; experiment: Antimicrobial activity against Aspergillus fumigatus isolate 9 after 24 hrs by Etest; conditions: isolate 9, 24 h
[8] = system: Aspergillus fumigatus; experiment: Antimicrobial activity against Aspergillus fumigatus isolate 14 after 24 hrs by Etest; conditions: isolate 14, 24 h; in short: as §2
[9] = system: Aspergillus fumigatus; experiment: Antimicrobial activity against Aspergillus fumigatus isolate 15 after 24 hrs by Etest; conditions: isolate 15, 24 h; in short: as §2
[10] = system: Aspergillus fumigatus; experiment: Antimicrobial activity against Aspergillus fumigatus isolate 28 after 24 hrs by Etest; conditions: isolate 28, 24 h
In short: (§3)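 Etest strips on RPMI 1640 agar with 2% glucose, pH 7.0, run per manufacturer's instructions. Incubated at 35°C; MIC read at 24 h.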

[11] = system: Aspergillus fumigatus; experiment: Antimicrobial activity against Aspergillus fumigatus isolate 30 after 24 hrs by Etest; conditions: isolate 30, 24 h; in short: as §3
[12] = system: Aspergillus fumigatus; experiment: Antimicrobial activity against Aspergillus fumigatus isolate 31 after 24 hrs by Etest; conditions: isolate 31, 24 h; in short: as §3
[13] = system: Aspergillus fumigatus; experiment: Antimicrobial activity against Aspergillus fumigatus isolate 32 after 24 hrs by Etest; conditions: isolate 32, 24 h
In short: (§4)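 Posaconazole Etest strips on RPMI 1640 agar with 2% glucose, pH 7.0, run per the strip maker's instructions. Incubated at 35°C. MIC read at 24 h and at 48 h, matching the time in each line.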

[14] = system: Aspergillus fumigatus; experiment: Antimicrobial activity against Aspergillus fumigatus isolate 41 after 24 hrs by Etest; conditions: isolate 41, 24 h; in short: as §4
[15] = system: Aspergillus fumigatus; experiment: Antimicrobial activity against Aspergillus fumigatus isolate 43 after 24 hrs by Etest; conditions: isolate 43, 24 h; in short: as §4
[16] = system: Aspergillus fumigatus; experiment: Antimicrobial activity against Aspergillus fumigatus isolate 44 after 24 hrs by Etest; conditions: isolate 44, 24 h
[17] = system: Aspergillus fumigatus; experiment: Antimicrobial activity against Aspergillus fumigatus isolate 45 after 24 hrs by Etest; conditions: isolate 45, 24 h
[18] = system: Aspergillus fumigatus; experiment: Antimicrobial activity against Aspergillus fumigatus isolate 46 after 24 hrs by Etest; conditions: isolate 46, 24 h
[19] = system: Aspergillus fumigatus; experiment: Antimicrobial activity against Aspergillus fumigatus isolate 7 after 48 hrs by Etest; conditions: isolate 7, 48 h
[20] = system: Aspergillus fumigatus; experiment: Antimicrobial activity against Aspergillus fumigatus isolate 8 after 48 hrs by Etest; conditions: isolate 8, 48 h
[21] = system: Aspergillus fumigatus; experiment: Antimicrobial activity against Aspergillus fumigatus isolate 10 after 48 hrs by Etest; conditions: isolate 10, 48 h; in short: as §2
[22] = system: Aspergillus fumigatus; experiment: Antimicrobial activity against Aspergillus fumigatus isolate 23 after 48 hrs by Etest; conditions: isolate 23, 48 h
In short: (§5)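 Etest strips on RPMI 1640 agar with 2% glucose, pH 7.0, run per manufacturer's instructions. Incubated at 35°C; MIC read at 48 h.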

[23] = system: Aspergillus fumigatus; experiment: Antimicrobial activity against Aspergillus fumigatus isolate 31 after 48 hrs by Etest; conditions: isolate 31, 48 h; in short: as §5
[24] = system: Aspergillus fumigatus; experiment: Antimicrobial activity against Aspergillus fumigatus isolate 38 after 48 hrs by Etest; conditions: isolate 38, 48 h; in short: as §4
[25] = system: Aspergillus fumigatus; experiment: Antimicrobial activity against Aspergillus fumigatus isolate 42 after 48 hrs by Etest; conditions: isolate 42, 48 h; in short: as §4
[26] = system: Aspergillus fumigatus; experiment: Antimicrobial activity against Aspergillus fumigatus isolate 43 after 48 hrs by Etest; conditions: isolate 43, 48 h; in short: as §4
[27] = system: Aspergillus fumigatus; experiment: Antimicrobial activity against Aspergillus fumigatus isolate 16 by oxygen consumption method
In short: (§6)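 Conidial suspension in RPMI 1640 broth with posaconazole at 0.25 and 2 μg/ml. Tubes agitated 12 h at 37°C in a biological oxygen monitor. Available oxygen was monitored continuously, and the MIC was assigned from the oxygen quantification.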

[28] = system: Aspergillus fumigatus; experiment: Antimicrobial activity against Aspergillus fumigatus isolate 17 by oxygen consumption method; in short: as §6
[29] = system: Aspergillus fumigatus; experiment: Antimicrobial activity against Aspergillus fumigatus isolate 23 by oxygen consumption method
In short: (§7)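 Conidial suspension in RPMI 1640 broth, 1.5 ml, with two drug concentrations (0.25 and 2 μg/ml). Tubes agitated 12 h at 37°C in a biological oxygen monitor. Available oxygen monitored continuously and quantified to assign the MIC.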

[30] = system: Aspergillus fumigatus; experiment: Antimicrobial activity against Aspergillus fumigatus isolate 26 by oxygen consumption method; in short: as §7
[31] = system: Aspergillus fumigatus; experiment: Antimicrobial activity against Aspergillus fumigatus isolate 27 by oxygen consumption method; in short: as §7
[32] = system: Aspergillus fumigatus; experiment: Antimicrobial activity against Aspergillus fumigatus isolate 34 by oxygen consumption method
In short: (§8)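 Conidial suspension in RPMI 1640 broth, tested at two posaconazole levels (0.25 and 2 μg/ml). Agitated for 12 h at 37°C in a biological oxygen monitor. MIC derived from continuous monitoring and quantification of the available oxygen.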

[33] = system: Aspergillus fumigatus; experiment: Antimicrobial activity against Aspergillus fumigatus isolate 36 by oxygen consumption method; in short: as §8
[34] = system: Aspergillus fumigatus; experiment: Antimicrobial activity against Aspergillus fumigatus isolate 39 by oxygen consumption method; in short: as §8
[35] = system: Aspergillus fumigatus; experiment: Antimicrobial activity against Aspergillus fumigatus isolate 1 by CLSI M38-A2 broth microdilution method
In short: (§9)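 Posaconazole broth microdilution follows CLSI M38-A2. The MIC is the lowest concentration with no visible growth at 48 h. Candida parapsilosis ATCC 22019 and Candida krusei ATCC 6258 were included as QC strains in every run.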

[36] = system: Aspergillus fumigatus; experiment: Antimicrobial activity against Aspergillus fumigatus isolate 3 by CLSI M38-A2 broth microdilution method
In short: (§10)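 Reference broth microdilution per CLSI M38-A2. MIC read as absence of visible growth at 48 h. C. parapsilosis ATCC 22019 and C. krusei ATCC 6258 QC strains run in each test session.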

[37] = system: Aspergillus fumigatus; experiment: Antimicrobial activity against Aspergillus fumigatus isolate 11 by CLSI M38-A2 broth microdilution method; in short: as §9
[38] = system: Aspergillus fumigatus; experiment: Antimicrobial activity against Aspergillus fumigatus isolate 17 by CLSI M38-A2 broth microdilution method; in short: as §9
[39] = system: Aspergillus fumigatus; experiment: Antimicrobial activity against Aspergillus fumigatus isolate 23 by CLSI M38-A2 broth microdilution method; in short: as §10
[40] = system: Aspergillus fumigatus; experiment: Antimicrobial activity against Aspergillus fumigatus isolate 24 by CLSI M38-A2 broth microdilution method; in short: as §10
[41] = system: Aspergillus fumigatus; experiment: Antimicrobial activity against Aspergillus fumigatus isolate 31 by CLSI M38-A2 broth microdilution method; in short: as §10
[42] = system: Aspergillus fumigatus; experiment: Antimicrobial activity against Aspergillus fumigatus isolate 35 by CLSI M38-A2 broth microdilution method; in short: as §1
[43] = system: Aspergillus fumigatus; experiment: Antimicrobial activity against Aspergillus fumigatus isolate 36 by CLSI M38-A2 broth microdilution method; in short: as §1
[44] = system: Aspergillus fumigatus; experiment: Antimicrobial activity against Aspergillus fumigatus isolate 37 by CLSI M38-A2 broth microdilution method; in short: as §1

CC[C@@H]([C@H](C)O)n1ncn(-c2ccc(N3CCN(c4ccc(OC[C@@H]5CO[C@@](Cn6cncn6)(c6ccc(F)cc6F)C5)cc4)CC3)cc2)c1=O [POSACONAZOLE]
MIC [1]: 0.06 µg/mL (≈ 0.0856 µM) | MIC [2]: ≤ 0.25 µg/mL | MIC [3]: ≤ 0.25 µg/mL | MIC [4]: 8 µg/mL (≈ 11.4 µM) | MIC [5]: 1 µg/mL (≈ 1.43 µM) | MIC [6]: 0.25 µg/mL (≈ 0.357 µM) | MIC [7]: 0.25 µg/mL (≈ 0.357 µM) | MIC [8]: 0.25 µg/mL (≈ 0.357 µM) | MIC [9]: 0.06 µg/mL (≈ 0.0856 µM) | MIC [10]: 0.25 µg/mL (≈ 0.357 µM) | MIC [11]: 0.5 µg/mL (≈ 0.713 µM) | MIC [12]: 0.06 µg/mL (≈ 0.0856 µM) | MIC [13]: 0.25 µg/mL (≈ 0.357 µM) | MIC [14]: ≤ 0.03 µg/mL | MIC [15]: ≤ 0.03 µg/mL | MIC [16]: ≤ 0.03 µg/mL | MIC [17]: 0.125 µg/mL (≈ 0.178 µM) | MIC [18]: 0.125 µg/mL (≈ 0.178 µM) | MIC [19]: 0.25 µg/mL (≈ 0.357 µM) | MIC [20]: 0.25 µg/mL (≈ 0.357 µM) | MIC [21]: 0.25 µg/mL (≈ 0.357 µM) | MIC [22]: 0.25 µg/mL (≈ 0.357 µM) | MIC [23]: 0.125 µg/mL (≈ 0.178 µM) | MIC [24]: 0.125 µg/mL (≈ 0.178 µM) | MIC [25]: 0.125 µg/mL (≈ 0.178 µM) | MIC [26]: 0.06 µg/mL (≈ 0.0856 µM) | MIC [27]: ≥ 0.5 µg/mL | MIC [28]: ≤ 0.25 µg/mL | MIC [29]: ≤ 0.25 µg/mL | MIC [30]: ≥ 0.5 µg/mL | MIC [31]: ≥ 0.5 µg/mL | MIC [32]: ≤ 0.25 µg/mL | MIC [33]: ≤ 0.25 µg/mL | MIC [34]: ≥ 0.5 µg/mL | MIC [35]: 1 µg/mL (≈ 1.43 µM) | MIC [36]: 1 µg/mL (≈ 1.43 µM) | MIC [37]: 0.25 µg/mL (≈ 0.357 µM) | MIC [38]: 0.125 µg/mL (≈ 0.178 µM) | MIC [39]: 0.125 µg/mL (≈ 0.178 µM) | MIC [40]: 0.125 µg/mL (≈ 0.178 µM) | MIC [41]: 0.125 µg/mL (≈ 0.178 µM) | MIC [42]: 0.125 µg/mL (≈ 0.178 µM) | MIC [43]: 0.125 µg/mL (≈ 0.178 µM) | MIC [44]: 0.125 µg/mL (≈ 0.178 µM)
